Experiments:
Rattus norvegicus [1] = experiment: Antiinflammatory activity against albino rat assessed as inhibition of carrageenan-induced paw edema at 0.28 mmol/kg, po administered 30 mins prior to carrageenan challenge measured after 1 hr relative to control; format: functional
Procedure, shortened: (§1)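 Adult male albino rats (120–140 g), in groups of four, were fasted 24 h with water allowed. Compounds were given orally as a suspension in 0.5% w/v CMC in water, and controls received CMC alone. After 30 min, 0.1 mL of 1% carrageenan in saline was injected subplantar into the right hind paw and saline into the left. Paw thickness was measured by caliper. % inhibition = [(VR−VL)control − (VR−VL)treated]/(VR−VL)control; one-way ANOVA.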

[2] = target: T1, Prostaglandin G/H synthase 1 (Ovis aries, UniProt P05979); experiment: Inhibition of ovine COX1 using ADHP as substrate after 20 mins by fluorescence assay
T1 sequence (P05979 whole entry): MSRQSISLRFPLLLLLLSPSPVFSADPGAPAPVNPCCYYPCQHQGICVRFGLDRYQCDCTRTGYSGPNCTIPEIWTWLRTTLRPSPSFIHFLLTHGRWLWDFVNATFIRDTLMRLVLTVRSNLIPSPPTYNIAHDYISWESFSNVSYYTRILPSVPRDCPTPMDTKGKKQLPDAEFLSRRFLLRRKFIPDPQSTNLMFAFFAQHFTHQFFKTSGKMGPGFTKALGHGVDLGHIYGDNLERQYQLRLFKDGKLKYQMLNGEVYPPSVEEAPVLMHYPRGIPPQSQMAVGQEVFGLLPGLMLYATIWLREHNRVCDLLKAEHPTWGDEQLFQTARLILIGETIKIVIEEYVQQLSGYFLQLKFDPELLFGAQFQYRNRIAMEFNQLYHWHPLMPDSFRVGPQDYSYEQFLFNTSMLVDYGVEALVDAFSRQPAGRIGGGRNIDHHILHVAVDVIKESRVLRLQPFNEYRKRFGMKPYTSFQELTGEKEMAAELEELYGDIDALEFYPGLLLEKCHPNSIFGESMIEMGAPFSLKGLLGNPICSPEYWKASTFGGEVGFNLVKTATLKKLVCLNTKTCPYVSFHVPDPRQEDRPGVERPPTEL
Procedure, shortened: (§2)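 Ovine COX-1 or human recombinant COX-2 was preincubated 20 min at room temperature with a range of compound concentrations in 100 mM Tris-HCl pH 8.0, heme and ADHP. Arachidonic acid was then added for 2 min at room temperature, and resorufin fluorescence was read. IC50 came from the dose-response curve (triplicate determinations). Selectivity index = COX-1 IC50/COX-2 IC50.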

Rattus norvegicus [3] = experiment: Antiinflammatory activity against albino rat assessed as inhibition of carrageenan-induced paw edema at 0.28 mmol/kg, po administered 30 mins prior to carrageenan challenge measured after 2 hrs relative to control; format: functional; procedure, shortened: as §1
[4] = target: T2, Prostaglandin G/H synthase 2 (Homo sapiens, UniProt P35354); experiment: Inhibition of human recombinant COX2 using ADHP as substrate after 20 mins by fluorescence assay; procedure, shortened: as §2
T2 sequence (P35354 whole entry): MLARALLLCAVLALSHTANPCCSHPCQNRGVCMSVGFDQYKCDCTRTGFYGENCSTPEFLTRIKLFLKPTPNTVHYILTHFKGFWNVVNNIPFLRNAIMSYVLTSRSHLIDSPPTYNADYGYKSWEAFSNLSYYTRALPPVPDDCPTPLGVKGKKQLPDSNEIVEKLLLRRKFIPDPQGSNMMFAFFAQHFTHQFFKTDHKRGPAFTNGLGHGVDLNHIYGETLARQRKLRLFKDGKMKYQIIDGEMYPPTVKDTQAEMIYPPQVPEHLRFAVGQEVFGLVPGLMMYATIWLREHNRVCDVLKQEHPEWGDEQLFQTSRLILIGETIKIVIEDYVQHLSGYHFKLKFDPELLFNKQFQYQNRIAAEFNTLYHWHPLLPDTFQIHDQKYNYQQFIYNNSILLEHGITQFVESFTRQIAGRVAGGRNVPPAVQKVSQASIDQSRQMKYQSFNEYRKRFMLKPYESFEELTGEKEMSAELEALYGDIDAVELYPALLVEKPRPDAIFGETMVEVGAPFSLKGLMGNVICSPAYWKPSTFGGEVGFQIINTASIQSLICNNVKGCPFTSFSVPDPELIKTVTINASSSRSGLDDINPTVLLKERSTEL

Rattus norvegicus [5] = experiment: Antiinflammatory activity against albino rat assessed as inhibition of carrageenan-induced paw edema at 0.28 mmol/kg, po administered 30 mins prior to carrageenan challenge measured after 3 hrs relative to control; format: functional; procedure, shortened: as §1
Rattus norvegicus [6] = experiment: Gastric toxicity in rat assessed as ulcer index at 0.28 mmol/kg, po; format: organism-based; conditions: in vivo
[7] = Selectivity index, ratio of IC50 for ovine COX1 to IC50 for human recombinant COX2; procedure, shortened: as §2
Rattus norvegicus [8] = experiment: Antiinflammatory activity against albino rat assessed as inhibition of carrageenan-induced paw edema at 0.28 mmol/kg, po administered 30 mins prior to carrageenan challenge measured after 4 hrs relative to control; format: functional; procedure, shortened: as §1
Rattus norvegicus [9] = experiment: Antiinflammatory activity against albino rat assessed as inhibition of carrageenan-induced paw edema at 0.28 mmol/kg, po administered 30 mins prior to carrageenan challenge measured after 3 hrs relative to celecoxib; format: functional; set-up: scale not given: the % may be the effect or the level left
Rattus norvegicus [10] = experiment: Antiinflammatory activity against albino rat assessed as inhibition of carrageenan-induced paw edema at 0.28 mmol/kg, po administered 30 mins prior to carrageenan challenge measured after 5 hrs relative to control; format: functional; procedure, shortened: as §1
Rattus norvegicus [11] = experiment: Antiinflammatory activity against albino rat assessed as inhibition of carrageenan-induced paw edema at 0.28 mmol/kg, po administered 30 mins prior to carrageenan challenge measured after 3 hrs relative to indomethacin; format: functional; set-up: scale not given: the % may be the effect or the level left

NS(=O)(=O)c1ccc(-n2nc(C(=O)NC3CCCCC3)nc2-c2ccccc2)cc1
inhibition in vivo at 280 µmol/kg (Rattus norvegicus [1]): 20%
IC50 [2]: > 1000 µM
inhibition in vivo at 280 µmol/kg (Rattus norvegicus [3]): 43%
IC50 [4]: 0.66 µM
inhibition in vivo at 280 µmol/kg (Rattus norvegicus [5]): 65%
UI (Rattus norvegicus [6]): 0
Ratio IC50 [7]: > 1520
inhibition in vivo at 280 µmol/kg (Rattus norvegicus [8]): 53%
Activity (Rattus norvegicus [9]): 94%
inhibition in vivo at 280 µmol/kg (Rattus norvegicus [10]): 42%
Activity (Rattus norvegicus [11]): 82%

COc1ccc(NC(=O)c2nc(-c3ccccc3)n(-c3ccc(S(N)(=O)=O)cc3)n2)cc1
inhibition in vivo at 280 µmol/kg (Rattus norvegicus [1]): 53%
IC50 [2]: > 1000 µM
inhibition in vivo at 280 µmol/kg (Rattus norvegicus [3]): 57%
IC50 [4]: 0.89 µM
inhibition in vivo at 280 µmol/kg (Rattus norvegicus [5]): 78%
UI (Rattus norvegicus [6]): 2.3
Ratio IC50 [7]: > 1120
inhibition in vivo at 280 µmol/kg (Rattus norvegicus [8]): 73%
Activity (Rattus norvegicus [9]): 113%
inhibition in vivo at 280 µmol/kg (Rattus norvegicus [10]): 55%
Activity (Rattus norvegicus [11]): 99%

COc1ccc(NC(=O)c2nc(-c3ccccc3)n(-c3ccc(S(N)(=O)=O)cc3)n2)cc1OC
inhibition in vivo at 280 µmol/kg (Rattus norvegicus [1]): 22%
IC50 [2]: 346 µM
inhibition in vivo at 280 µmol/kg (Rattus norvegicus [3]): 52%
IC50 [4]: 1.3 µM
inhibition in vivo at 280 µmol/kg (Rattus norvegicus [5]): 72%
UI (Rattus norvegicus [6]): 0
Ratio IC50 [7]: 266
inhibition in vivo at 280 µmol/kg (Rattus norvegicus [8]): 63%
Activity (Rattus norvegicus [9]): 104%
inhibition in vivo at 280 µmol/kg (Rattus norvegicus [10]): 60%
Activity (Rattus norvegicus [11]): 91%

NNC(=O)c1nc(-c2ccccc2)n(-c2ccc(S(N)(=O)=O)cc2)n1
inhibition in vivo at 280 µmol/kg (Rattus norvegicus [1]): 32%
inhibition in vivo at 280 µmol/kg (Rattus norvegicus [3]): 53%
inhibition in vivo at 280 µmol/kg (Rattus norvegicus [5]): 60%
UI (Rattus norvegicus [6]): 3
inhibition in vivo at 280 µmol/kg (Rattus norvegicus [8]): 45%
Activity (Rattus norvegicus [9]): 87%
inhibition in vivo at 280 µmol/kg (Rattus norvegicus [10]): 32%
Activity (Rattus norvegicus [11]): 76%

CC(C)NC(=O)c1nc(-c2ccccc2)n(-c2ccc(S(N)(=O)=O)cc2)n1
inhibition in vivo at 280 µmol/kg (Rattus norvegicus [1]): 21%
IC50 [2]: > 1000 µM
inhibition in vivo at 280 µmol/kg (Rattus norvegicus [3]): 43%
IC50 [4]: 16 µM
inhibition in vivo at 280 µmol/kg (Rattus norvegicus [5]): 55%
UI (Rattus norvegicus [6]): 0
Ratio IC50 [7]: > 62.5
inhibition in vivo at 280 µmol/kg (Rattus norvegicus [8]): 44%
Activity (Rattus norvegicus [9]): 80%
inhibition in vivo at 280 µmol/kg (Rattus norvegicus [10]): 43%
Activity (Rattus norvegicus [11]): 70%

Cc1ccc(NC(=O)c2nc(-c3ccccc3)n(-c3ccc(S(N)(=O)=O)cc3)n2)cc1
inhibition in vivo at 280 µmol/kg (Rattus norvegicus [1]): 40%
IC50 [2]: 516 µM
inhibition in vivo at 280 µmol/kg (Rattus norvegicus [3]): 47%
IC50 [4]: 1.9 µM
inhibition in vivo at 280 µmol/kg (Rattus norvegicus [5]): 76%
UI (Rattus norvegicus [6]): 1
Ratio IC50 [7]: 271
inhibition in vivo at 280 µmol/kg (Rattus norvegicus [8]): 71%
Activity (Rattus norvegicus [9]): 110%
inhibition in vivo at 280 µmol/kg (Rattus norvegicus [10]): 65%
Activity (Rattus norvegicus [11]): 96%

NS(=O)(=O)c1ccc(-n2nc(C(=O)Nc3ccc(Cl)cc3)nc2-c2ccccc2)cc1
inhibition in vivo at 280 µmol/kg (Rattus norvegicus [1]): 36%
IC50 [2]: > 1000 µM
inhibition in vivo at 280 µmol/kg (Rattus norvegicus [3]): 62%
IC50 [4]: 0.47 µM
inhibition in vivo at 280 µmol/kg (Rattus norvegicus [5]): 67%
UI (Rattus norvegicus [6]): 0.5
Ratio IC50 [7]: > 2130
inhibition in vivo at 280 µmol/kg (Rattus norvegicus [8]): 53%
Activity (Rattus norvegicus [9]): 97%
inhibition in vivo at 280 µmol/kg (Rattus norvegicus [10]): 44%
Activity (Rattus norvegicus [11]): 85%

NS(=O)(=O)c1ccc(-n2nc(C(=O)Nc3nc4ccccc4s3)nc2-c2ccccc2)cc1
inhibition in vivo at 280 µmol/kg (Rattus norvegicus [1]): 20%
IC50 [2]: 798 µM
inhibition in vivo at 280 µmol/kg (Rattus norvegicus [3]): 32%
IC50 [4]: 0.38 µM
inhibition in vivo at 280 µmol/kg (Rattus norvegicus [5]): 54%
UI (Rattus norvegicus [6]): 1
Ratio IC50 [7]: 2100
inhibition in vivo at 280 µmol/kg (Rattus norvegicus [8]): 44%
Activity (Rattus norvegicus [9]): 78%
inhibition in vivo at 280 µmol/kg (Rattus norvegicus [10]): 38%
Activity (Rattus norvegicus [11]): 68%

Cc1ccc(-c2cc(C(F)(F)F)nn2-c2ccc(S(N)(=O)=O)cc2)cc1 [CELECOXIB]
inhibition in vivo at 280 µmol/kg (Rattus norvegicus [1]): 44%
inhibition in vivo at 280 µmol/kg (Rattus norvegicus [3]): 50%
inhibition in vivo at 280 µmol/kg (Rattus norvegicus [5]): 69%
UI (Rattus norvegicus [6]): 0.5
inhibition in vivo at 280 µmol/kg (Rattus norvegicus [8]): 59%
Activity (Rattus norvegicus [9]): 100%
inhibition in vivo at 280 µmol/kg (Rattus norvegicus [10]): 52%

CC(=O)c1ccc(NC(=O)c2nc(-c3ccccc3)n(-c3ccc(S(N)(=O)=O)cc3)n2)cc1
inhibition in vivo at 280 µmol/kg (Rattus norvegicus [1]): 53%
inhibition in vivo at 280 µmol/kg (Rattus norvegicus [3]): 68%
inhibition in vivo at 280 µmol/kg (Rattus norvegicus [5]): 73%
UI (Rattus norvegicus [6]): 0.5
inhibition in vivo at 280 µmol/kg (Rattus norvegicus [8]): 64%
Activity (Rattus norvegicus [9]): 106%
inhibition in vivo at 280 µmol/kg (Rattus norvegicus [10]): 42%
Activity (Rattus norvegicus [11]): 92%

NC(=O)c1nc(-c2ccccc2)n(-c2ccc(S(N)(=O)=O)cc2)n1
inhibition in vivo at 280 µmol/kg (Rattus norvegicus [1]): 43%
inhibition in vivo at 280 µmol/kg (Rattus norvegicus [3]): 48%
inhibition in vivo at 280 µmol/kg (Rattus norvegicus [5]): 52%
UI (Rattus norvegicus [6]): 2
inhibition in vivo at 280 µmol/kg (Rattus norvegicus [8]): 49%
Activity (Rattus norvegicus [9]): 75%
inhibition in vivo at 280 µmol/kg (Rattus norvegicus [10]): 42%
Activity (Rattus norvegicus [11]): 66%

COC(=O)c1nc(-c2ccccc2)n(-c2ccc(S(N)(=O)=O)cc2)n1
inhibition in vivo at 280 µmol/kg (Rattus norvegicus [1]): 38%
inhibition in vivo at 280 µmol/kg (Rattus norvegicus [3]): 48%
inhibition in vivo at 280 µmol/kg (Rattus norvegicus [5]): 69%
UI (Rattus norvegicus [6]): 3
inhibition in vivo at 280 µmol/kg (Rattus norvegicus [8]): 61%
Activity (Rattus norvegicus [9]): 100%
inhibition in vivo at 280 µmol/kg (Rattus norvegicus [10]): 46%
Activity (Rattus norvegicus [11]): 87%

NS(=O)(=O)c1ccc(-n2nc(C(=O)NCc3ccccc3)nc2-c2ccccc2)cc1
inhibition in vivo at 280 µmol/kg (Rattus norvegicus [1]): 42%
IC50 [2]: > 1000 µM
inhibition in vivo at 280 µmol/kg (Rattus norvegicus [3]): 47%
IC50 [4]: 1.7 µM
inhibition in vivo at 280 µmol/kg (Rattus norvegicus [5]): 58%
UI (Rattus norvegicus [6]): 3
Ratio IC50 [7]: > 588
inhibition in vivo at 280 µmol/kg (Rattus norvegicus [8]): 36%
Activity (Rattus norvegicus [9]): 84%
inhibition in vivo at 280 µmol/kg (Rattus norvegicus [10]): 29%
Activity (Rattus norvegicus [11]): 73%

COc1ccc2c(c1)c(CC(=O)O)c(C)n2C(=O)c1ccc(Cl)cc1 [INDOMETHACIN]
inhibition in vivo at 280 µmol/kg (Rattus norvegicus [1]): 54%
inhibition in vivo at 280 µmol/kg (Rattus norvegicus [3]): 66%
inhibition in vivo at 280 µmol/kg (Rattus norvegicus [5]): 79%
UI (Rattus norvegicus [6]): 39
inhibition in vivo at 280 µmol/kg (Rattus norvegicus [8]): 81%
inhibition in vivo at 280 µmol/kg (Rattus norvegicus [10]): 84%
Activity (Rattus norvegicus [11]): 100%
